The data set in a line: Toxicity liver stage against HepG2, at 10uM. The following applies: human, HepG2-A16-CD81EGFP cells; read-out: INHIBITION
Details: test concentration 10 uM, cell line HepG2-A16-CD81EGFP. The format is cell-based. A digest of the protocol: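 Uninfected HepG2-A16-CD81EGFP cells, 3 × 10^3 per well, 1536-well, plated on prespotted compound at 10 μM final, parasite-free screening media added to match infected plates; puromycin 10 μM positive, DMSO 0.5% negative; run in parallel with 48 h PbLuc assay at 37 °C, 5% CO2; viability by CellTiter-Glo luminescence, normalized to controls.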
Regarding `c1ncc2c(n1)CN(CC1CCCCO1)CC2` (stereo unspecified), the cytotoxicity at 10 µM stood at 2.93%. The figure for `CCCc1cc(=O)[nH]c(-n2nc(-c3cccs3)cc2N)n1` is 11.2%; for `O=C(Nc1ccccc1F)c1nn(C2CCS(=O)(=O)C2)c2c1CCCC2` (stereo unspecified) it is 6.17%; for `O=C(NCCCN1CCCCC1)c1ccc(-n2ccc3ccccc32)s1` it is -6.19%. `CC(C(=O)NC1CCN(C)CC1)n1nc(C(F)(F)F)c(Cl)c1C1CC1` (stereo unspecified): the cytotoxicity at 10 µM is -8.17%.

As for `Cc1cc2c(cc1Cl)C=CC1(CCN(CC(=O)N3CCCC3)CC1)O2`, the cytotoxicity at 10 µM was -8.05%. To `Fc1ccc(CN2CCCC(c3cc4ncccc4[nH]3)C2)cc1` (stereo unspecified) belongs -1.87%. The figure for `CN1CCC(c2cccc(Cc3ccc(C(F)(F)F)cc3)n2)CC1` is 3%; for `CN(C(=O)Nc1ccncc1)C1CCN(c2ccc(Cl)cc2)CC1` it is 1.44%. In the case of `O=C(CCn1cncn1)NCC1CCS(=O)(=O)C1` (stereo unspecified), the cytotoxicity at 10 µM is -48.3%. `O=C(Nc1cncc(Br)c1O)c1ccon1`: the cytotoxicity at 10 µM is 15.4%. The figure for `CCc1nnc(CNc2ccc(CC(=O)N3CCSCC3)cc2)o1` is 7.37%.

On to `CC(OCC1CC1)C(=O)Nc1cccc(C(=O)Nc2ccncc2)c1` (stereo unspecified), for which the cytotoxicity at 10 µM came out at 7.12%. To `COc1ccc2c(c1)OCC(CNC1CCc3nc(C)nn3C1)=C2` (stereo unspecified) belongs 1.84%; to `CC(C)(C)n1ncc(NCC(O)c2ccc(F)c(F)c2)c(Cl)c1=O` (stereo unspecified), 54.1%; to `COc1ccc(C)cc1CN1CCn2cccc2C1C` (stereo unspecified), 18.3%. The figure for `COc1ccsc1C(=O)NC1CCN(c2cccc(F)c2)CC1` is 18.3%. To `CC(C)CCN(C(=O)Nc1cccc(C(=O)N(C)C)c1)C1CC1` belongs -14.2%; to `CN(CCOc1ccccc1)C(=O)Nc1cccn(C)c1=O`, -11.3%. Turning to `COCC(=O)NC(C)c1sc(-c2ccccc2F)nc1C` (stereo unspecified), the cytotoxicity at 10 µM was 5.41%. To `CC(C)c1ccc(/C=C/CC(=O)NC2CCN(C(N)=O)CC2)cc1` belongs 7.1%; to `Cc1nn(C)c(C)c1CCNC(C)c1ccc(-n2ccnc2C)cc1` (stereo unspecified), 31.6%; to `Cc1cc(CN(C)CCN(C)c2ccccc2)no1`, -4.65%. The figure for `CCSCCC(C)N(C)C(=O)c1ccc(C)o1` (stereo unspecified) is -3.75%. The figure for `O=C(Nc1nccs1)C1CCCN1Cc1ccccn1` (stereo unspecified) is -20%; for `CCNc1ccnc(CN2CCCC2C(=O)Nc2nccs2)c1` (stereo unspecified) it is 4.32%.

In the case of `N#Cc1ccc(OCC(O)CN2CCN(c3nccs3)CC2)cc1` (stereo unspecified), the cytotoxicity at 10 µM is 2.06%. `Cc1cnn(CCNCc2ccc(OCc3cscn3)cc2)c1`: the cytotoxicity at 10 µM is -5.48%.

On to `Cc1cccc2c1OCCCC2NCc1nnc2n1CCCCC2` (stereo unspecified), for which the cytotoxicity at 10 µM was -0.699%. The figure for `Cc1nn(C)c(N(C)C)c1CNCC(O)COc1cccc(F)c1` (stereo unspecified) is 6.2%; for `COc1ccc(-c2nnc(SC(C)C(=O)NC(C)(C)C)[nH]2)c(OC)c1` (stereo unspecified) it is 66.5%. With `CC(Cn1cccn1)NCc1nc(-c2cccnc2)no1` (stereo unspecified), the cytotoxicity at 10 µM was -0.813%.

Consider `CCOCc1ccccc1NC(=O)NCC(C)(O)c1cc(C)oc1C` (stereo unspecified), for which the cytotoxicity at 10 µM is -1.48%.

For `COc1cccc(CNc2cc(C)nc(-c3ccncc3)n2)c1OC`, the cytotoxicity at 10 µM turned out to be 46.5%.

As for `O=S(=O)(N1CCCC1)N1CCc2sccc2C1`, the cytotoxicity at 10 µM came to 1.7%.

For the compound `CN(Cc1cccnc1)C(CO)c1cccc(Br)c1` (stereo unspecified), the cytotoxicity at 10 µM was -5.37%. The figure for `CC(SCC(=O)N(C)CC(=O)NC1CC1)c1ccccc1F` (stereo unspecified) is -2.49%; for `NCc1ccnc(Oc2ccc(F)cc2)c1` it is 12.4%; for `CN(Cc1c(F)cccc1Cl)C(=O)CN(C)C1CCc2ccccc21` (stereo unspecified) it is 11.3%. Turning to `CCN(c1ccc(C(=O)NCc2cc[nH]n2)cc1)C(C)C`, the cytotoxicity at 10 µM stood at 11.9%. On to `COCCCN1CCCN(C(C)C(=O)Nc2cccc(I)c2)CC1` (stereo unspecified), for which the cytotoxicity at 10 µM was -8.34%. For the compound `CCc1nc(CN2CCCN(c3ncnc4ccccc34)CC2)no1`, the cytotoxicity at 10 µM is 43.6%.

For the compound `CC(NC(=O)c1cc(-c2cccc(Cl)c2)no1)C(=O)N1CCCC1` (stereo unspecified), the cytotoxicity at 10 µM was determined as 3.59%. As to `CS(=O)(=O)N1C[C@H]2CN(CC3CC3)C(=O)[C@H]2C1`, the cytotoxicity at 10 µM came to 6.53%. On to `Cc1cncc(NC(=O)c2ccc(CN3CC[C@H](O)C3)cc2)c1`, for which the cytotoxicity at 10 µM turned out to be 12.4%. With `CC(C)N1CCCN(c2nc(-c3cccnc3)nc3c2cnn3C)CC1`, the cytotoxicity at 10 µM was found to be 28.2%. Take `CC(C)c1cc(NCc2csc(N(C)C)n2)nc(N)n1`: the cytotoxicity at 10 µM amounted to 31.8%. Turning to `CCc1nc(C)cc(N2CCCC(C(=O)c3ccc(OC)cc3C)C2)n1` (stereo unspecified), the cytotoxicity at 10 µM came out at 9.99%. To `CN(C)CCNC(=O)c1ccc(S(=O)(=O)N[C@@H]2CCNC2)cc1` belongs -49.2%; to `CCN(CC)C(=O)[C@@H]1C[C@@H](n2cc(-c3ccccn3)nn2)CN1`, 9.63%; to `CC(C)c1nc(CN2CCc3onc(-c4cccc(F)c4)c3C2)no1`, 5.56%. To `c1ccc(C2CCCN(c3ncnc4c3CCNC4)CC2)cc1` (stereo unspecified) belongs 58.5%; to `CCc1[nH]c2c(CNc3cc(C)nc(NC)n3)cc(C)cc2c1C`, -41%. To `Cc1noc(-c2ccnc(Oc3cccc(CN4CCCC4)c3F)c2)n1` belongs -7.07%. On to `Cc1cc2c(N3CCCC(OCc4cccnc4)C3)ncnc2s1` (stereo unspecified), for which the cytotoxicity at 10 µM amounted to 39%. As to `O=C(NC1CCCCC1)N1CCC(n2cc(-c3ccccn3)nn2)CC1`, the cytotoxicity at 10 µM amounted to 4.49%. The figure for `CC(C)CCC1=NC2(CCN(C(=O)CN3CCCC3=O)CC2)C(=O)N1` is -3.07%; for `Cc1nc(C)c(-c2ccn(CC(=O)Nc3cnn(C)n3)n2)s1` it is 74%. To `COc1cc(N2CCCC(CO)(Cc3ccccc3F)C2)ncn1` (stereo unspecified) belongs 45.7%. To `Cc1ccccc1CC1(CO)CCCN(c2ncnc3sccc23)C1` (stereo unspecified) belongs 27.5%; to `O=C(c1coc(COc2cccc3cnccc23)n1)N1CCCCCC1`, -128%; to `CCCN(Cc1nc2ccccc2[nH]1)Cc1ccccc1OC`, -39.6%. Turning to `CC1(C)CNC(=O)c2nc(CCCN3CCCC3)[nH]c2C1`, the cytotoxicity at 10 µM was -12.4%. Consider `CCCn1ncc(CN2CCCC(C(=O)c3ccc(SC)cc3)C2)c1C` (stereo unspecified), for which the cytotoxicity at 10 µM was -3.25%. Take `Cc1csc2ncnc(N3CCC(Cn4cc(C(C)(C)O)nn4)CC3)c12`: the cytotoxicity at 10 µM amounted to 49.2%. Take `OCC1(CCOc2ccccc2)CCCN(c2ccc(Cl)cn2)C1` (stereo unspecified): the cytotoxicity at 10 µM turned out to be 7.52%. To `CSCC(=O)N1CCCN(c2ccccc2C)CC1` belongs 8.14%; to `Cc1ncc(C)c(N2CCCC(CO)(Cc3cccc(Cl)c3)C2)n1` (stereo unspecified), 59.4%; to `Cc1nc(N2CC[C@@H](NC(=O)c3cnccn3)[C@H](O)C2)c2ccsc2n1`, 38.6%. To `CCCOc1ccc(CNc2cncc(-n3cccn3)n2)cc1` belongs 11.7%; to `CC(C)OCc1cccc(CNc2cnn(C)c(=O)c2Cl)c1`, 29.5%. Consider `Cc1cccc(C(=O)NCc2ccc(N3CCCCCC3)nc2)n1`, for which the cytotoxicity at 10 µM was -5.34%. The figure for `c1nc(N2CCCC(Cn3cncn3)C2)c2sccc2n1` (stereo unspecified) is 6.74%; for `CC1CN(CC2CCCC2)CCN1c1ccc2nncn2n1` (stereo unspecified) it is 6.36%.

`Cc1ccoc1C(=O)NC1CCN(Cc2csc3c(F)cccc23)CC1`: the cytotoxicity at 10 µM was found to be 1.13%. To `c1ccc2sc(CN3CCOC(Cn4cncn4)C3)nc2c1` (stereo unspecified) belongs -0.489%; to `c1ccc(Sc2ccc3c(c2)OCO3)c(CNC2=NCCN2)c1`, 17.6%; to `CNC(=O)[C@@H]1C[C@H]2CN(Cc3c(C)noc3C)C[C@H]2N1C(C)C`, -107%. For the compound `CN(C)CCOCC1CN(Cc2cccc(F)c2)Cc2nccn2C1` (stereo unspecified), the cytotoxicity at 10 µM is -131%. On to `c1ccc(-c2ccc(C3CNCCO3)nc2)cc1` (stereo unspecified), for which the cytotoxicity at 10 µM was 2.36%. The figure for `CCn1ncc2c1C(COCC1CC1)CN(c1ccc(C)nn1)C2` (stereo unspecified) is 11.4%. The figure for `O=C1N(Cc2cccnc2)CCC12CCCN(c1ncccn1)C2` (stereo unspecified) is -10.9%; for `Cc1cccc(CN2CCO[C@H]3[C@@H](OCc4ccncc4)CC[C@@H]32)n1` it is -85.4%; for `O=C(c1ccco1)N1CC[C@@H]2O[C@@H](COCCN3CCCC3)CC[C@@H]21` it is -76.8%. As to `COc1ccc(CN2C[C@@H]3OCCN(CCN4CCCC4)[C@@H]3C2)cc1`, the cytotoxicity at 10 µM was -82.4%. To `Clc1cccc(C[C@@H]2NCCC[C@@H]2Nc2ccccc2)c1` belongs 89.3%. To `N#Cc1ccc(N2CCCC3(CCN(c4cccnc4)CC3)C2)cc1` belongs 55.5%; to `O=S(=O)(c1cccs1)N1CCCC2(COCCN(c3cccnc3)C2)C1` (stereo unspecified), -78.5%. For the compound `COc1cccc(CN2CCc3nc(C(=O)NCC(C)C)sc3CC2)c1`, the cytotoxicity at 10 µM is 16.8%.

As to `Cc1noc(C)c1CN1Cc2ccnn2CC(C(=O)NCC2CC2)C1` (stereo unspecified), the cytotoxicity at 10 µM was -69.2%. With `COc1cc(N2C[C@H]3CN(Cc4ccccn4)C[C@H]3C2)ncn1`, the cytotoxicity at 10 µM was -96.3%. The figure for `c1ccc2c(c1)N(CC1CCOC1)CC21CCN(c2cnccn2)CC1` (stereo unspecified) is -94.7%. To `O=C1CC[C@H]2[C@H](CCN2S(=O)(=O)C2CC2)N1CCN1CCCC1` belongs -88.9%; to `c1cnc(N2CCC3(CC2)CN(CC2CC2)c2ccccc23)nc1`, 19.9%; to `CC(C)CS(=O)(=O)N1C[C@@H]2C[C@H](C(=O)N3CCOCC3)[C@H](C1)O2`, -2.71%. To `CC(C)c1nnc(N2C[C@H]3CC[C@@H](C2)N(Cc2ccccc2)C3)s1` belongs -3.86%.

The values above are taken from ChEMBL document CHEMBL4513216, “Probing the Open Global Health Chemical Diversity Library for Multistage-Active Starting Points for Next-Generation Antimalarials” (ACS Infect Dis, 2020).
